Laboratory results published in ChEMBL document CHEMBL1933059, “Imidazo [4,5f][1,10] phenanthroline derivatives as inhibitor of c-myc gene expression in A549 cells via NF-κB pathway” (Bioorg Med Chem Lett, 2012).

Experiments:
[1] = system: A549; test: Cytotoxicity against human A549 cells after 72 hrs by MTT assay; type: functional, cell-based; settings: A549, 72 h
Procedure, shortened: (§1)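 MTT growth-inhibition assay; IC50 values given as mean ± SD of triplicates.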

[2] = Cytotoxicity against human CNE1 cells after 72 hrs by MTT assay; type: functional, cell-based; settings: CNE; procedure, shortened: as §1
[3] = system: A549; test: Inhibition of NFkappa B in human A549 cells assessed as down regulation of NF-kappaB p65 protein expression at 1 to 5 uM by Western blot analysis; type: cell-based; settings: TDE = time-dependent effect
Procedure, shortened: (§2)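 A549 cells treated at 1, 2.5 and 5 μM. Timepoints: IκBα 24 h, p65 24 h, c-myc 24 and 48 h. Total cell lysates resolved on 10% polyacrylamide gels and immunoblotted with protein-specific antibodies. β-actin and GAPDH serve as internal controls. Mean ± SD of triplicates.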

[4] = system: A549; test: Inhibition of NFkappa B in human A549 cells assessed as decrease in c-myc protein expression at 1 to 5 uM by Western blot analysis; type: cell-based; settings: TDE = time-dependent effect; procedure, shortened: as §2
[5] = system: A549; test: Down regulation of c-myc gene expression in human A549 cells after 24 to 48 hrs by qRT-PCR analysis; type: functional, cell-based
[6] = system: A549; test: Induction of apoptosis in human A549 cells at 1 uM after 24 hrs by annexinV-propidium iodide staining-based flow cytometric analysis (reference value: 10.81%); type: functional
[7] = system: A549; test: Induction of apoptosis in human A549 cells at 5 uM after 24 hrs by annexinV-propidium iodide staining-based flow cytometric analysis (reference value: 10.81%); type: functional
[8] = system: A549; test: Inhibition of NFkappa B in human A549 cells assessed as down regulation of NF-kappaB p65 protein expression after 24 hrs by Western blot analysis; type: cell-based; procedure, shortened: as §2
[9] = system: Bel-7402; test: Cytotoxicity against human Bel7402 cells after 72 hrs by MTT assay; type: functional, cell-based; settings: Bel-7402, 72 h; procedure, shortened: as §1
[10] = system: A549; test: Inhibition of NFkappa B in human A549 cells assessed as decrease in c-myc protein expression after 24 to 48 hrs by Western blot analysis; type: cell-based; procedure, shortened: as §2
[11] = system: A-375; test: Cytotoxicity against human A375 cells after 72 hrs by MTT assay; type: functional, cell-based; settings: A-375, 72 h; procedure, shortened: as §1
[12] = system: HepG2; test: Cytotoxicity against human HepG2 cells after 72 hrs by MTT assay; type: functional, cell-based; settings: HepG2, 72 h; procedure, shortened: as §1
[13] = system: A549; test: Induction of apoptosis in human A549 cells at 2.5 uM after 24 hrs by annexinV-propidium iodide staining-based flow cytometric analysis (reference value: 10.81%); type: functional
[14] = Cytotoxicity against human HO8910 cells after 72 hrs by MTT assay; type: functional, cell-based; settings: HO-8910, 72 h; procedure, shortened: as §1
[15] = system: A549; test: Induction of IkappaBalpha protein expression in human A549 cells after 24 hrs by Western blot analysis; type: functional, cell-based; procedure, shortened: as §2

COc1ccc(-c2nc3c4cccnc4c4ncccc4c3[nH]2)cc1
IC50 [1]: 1360 nM

CCOc1ccc(-c2nc3c4cccnc4c4ncccc4c3[nH]2)cc1
IC50 [1]: 1960 nM

Fc1ccc(-c2nc3c4cccnc4c4ncccc4c3[nH]2)cc1
IC50 [1]: 1090 nM

Cc1ccc(-c2nc3c4cccnc4c4ncccc4c3[nH]2)cc1
IC50 [1]: 1330 nM

CCCCOc1ccc(-c2nc3c4cccnc4c4ncccc4c3[nH]2)cc1
IC50 [1]: 35500 nM

Clc1ccc(-c2nc3c4cccnc4c4ncccc4c3[nH]2)cc1
IC50 [1]: 1060 nM

CC(C)Oc1ccc(-c2nc3c4cccnc4c4ncccc4c3[nH]2)cc1
IC50 [1]: 31900 nM

CCCOc1ccc(-c2nc3c4cccnc4c4ncccc4c3[nH]2)cc1
IC50 [1]: 18000 nM

Brc1ccc(-c2nc3c4cccnc4c4ncccc4c3[nH]2)cc1
IC50 [1]: 850 nM
IC50 [2]: 1200 nM
inhibition [3]: tde
inhibition [4]: tde
Activity [5]: Dose-dependent effect
Activity [6]: 35.26%
Activity [7]: 50.94%
inhibition [8]: Dose-dependent effect
IC50 [9]: 5800 nM
inhibition [10]: Dose-dependent effect
IC50 [11]: 980 nM
IC50 [12]: 4300 nM
Activity [13]: 43.26%
IC50 [14]: 1560 nM
Activity [15]: Dose-dependent effect

FC(F)(F)c1ccc(-c2nc3c4cccnc4c4ncccc4c3[nH]2)cc1
IC50 [1]: 1730 nM
